Results as given in ChEMBL document CHEMBL1759935, “Pharmacokinetic optimisation of novel indole-2-carboxamide cannabinoid CB1 antagonists” (Bioorg Med Chem Lett, 2011).

Assays:
[1] = Intrinsic clearance in rat liver microsomes in presence of NADPH; type: ADME, Microsome
Summary of the method: (§1)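 P450 pathway: compound depletion in duplicate time-course incubations of microsomes at 0.5 mg protein/mL with 1 mM NADPH, pH 7.4. Liver microsomes prepared in-house; small intestinal microsomes purchased. Loss measured by LC–MS/MS; CL_int expressed per mg microsomal protein.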

[2] = Intrinsic clearance in dog liver microsomes in presence of NADPH; type: ADME, Canis lupus familiaris, Microsome; summary of the method: as §1
[3] = Intrinsic clearance in human liver microsomes in presence of UGT; type: ADME, Microsome
Summary of the method: (§2)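 UGT pathway: human gut or liver microsomes at 0.5 mg protein/mL with 2 mM UDPGA, alamethicin and 1 mM MgCl2, pH 7.1. Compound depletion measured by LC–MS/MS in duplicate time-course incubations; intrinsic clearance expressed per mg protein.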

[4] = Intrinsic clearance in rat gut microsomes in presence of UGT; type: ADME, Microsome
Summary of the method: (§3)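 UGT pathway: compound loss in duplicate time-course incubations of liver (prepared in-house) or small intestinal microsomes at 0.5 mg protein/mL, with 2 mM UDPGA, alamethicin and 1 mM MgCl₂ at pH 7.1. Detection by LC–MS/MS; CL_int expressed per mg microsomal protein.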

[5] = species on record: Mus musculus; assay: Clearance in mouse; type: ADME, organism-based; conditions: in vivo
[6] = Intrinsic clearance in human liver microsomes in presence of NADPH; type: ADME, Microsome
Summary of the method: (§4)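 Pooled human microsomes (gut or liver) at 0.5 mg protein/mL with 1 mM NADPH, pH 7.4 (P450 pathway). Compound loss followed by LC–MS/MS in duplicate time-course incubations; intrinsic clearance given per mg protein.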

[7] = Intrinsic clearance in dog gut microsomes in presence of NADPH; type: ADME, Canis lupus familiaris, Microsome; summary of the method: as §1
[8] = Intrinsic clearance in human gut microsomes in presence of NADPH; type: ADME, Microsome; summary of the method: as §4
[9] = species on record: Homo sapiens; assay: Clearance in human; type: ADME, organism-based; conditions: in vivo
[10] = species on record: Rattus norvegicus; assay: Clearance in rat; type: ADME, organism-based; conditions: in vivo
[11] = Intrinsic clearance in dog liver microsomes in presence of UGT; type: ADME, Canis lupus familiaris, Microsome; summary of the method: as §3
[12] = species on record: Canis familiaris; assay: Clearance in dog; type: ADME, organism-based, Canis lupus familiaris; conditions: in vivo
[13] = Bioavailability in mouse; type: ADME, organism-based; conditions: in vivo
[14] = Bioavailability in dog; type: ADME, organism-based, Canis lupus familiaris; conditions: in vivo
[15] = Intrinsic clearance in rat liver microsomes in presence of UGT; type: ADME, Microsome; summary of the method: as §3
[16] = clinical; conditions: human, in vivo
[17] = Intrinsic clearance in human gut microsomes in presence of UGT; type: ADME, Microsome; summary of the method: as §2
[18] = Bioavailability in rat; type: ADME, organism-based; conditions: in vivo
[19] = Intrinsic clearance in mouse liver microsomes in presence of UGT; type: ADME, Microsome; summary of the method: as §3
[20] = Intrinsic clearance in mouse liver microsomes in presence of NADPH; type: ADME, Microsome; summary of the method: as §1
[21] = Intrinsic clearance in mouse gut microsomes in presence of NADPH; type: ADME, Microsome; summary of the method: as §1
[22] = Intrinsic clearance in mouse gut microsomes in presence of UGT; type: ADME, Microsome; summary of the method: as §3
[23] = Intrinsic clearance in dog gut microsomes in presence of UGT; type: ADME, Canis lupus familiaris, Microsome; summary of the method: as §3
[24] = Intrinsic clearance in rat gut microsomes in presence of NADPH; type: ADME, Microsome; summary of the method: as §1
[25] = biological target: Cannabinoid receptor 2 (Homo sapiens, UniProt P34972); assay: Displacement of [3H]CP55940 from human recombinant CB2 receptor expressed in Sf9 cells
Summary of the method: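 Competition binding against [3H]CP55,940 on membranes from Sf9 cells expressing recombinant human CB2 receptor; run at least in duplicate.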

[26] = test system: Mus musculus; assay: Inhibition of WIN55212-2-induced hypothermia in po dosed mouse assessed as change in rectal temperature administered 15 mins before WIN55212-2 challenge measured after 75 mins; type: functional; conditions: read-out: ID50 (the source's name)
Summary of the method: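 Antagonist or vehicle (5% mulgofen in saline, 10 mL/kg) given orally 75 min before rectal temperature reading. WIN 55,212-2 mesylate (10 mL/kg) given sc 60 min before the reading, at its time of maximal hypothermia. Metal probe with vaseline inserted about 1.5 cm; highest temperature stable for 10 s recorded. ID50 reported with confidence interval.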

[27] = biological target: T1, Cannabinoid receptor 1 (Homo sapiens, UniProt P21554); assay: biochemical; type: cell-based, CHO
[28] = biological target: T1, Cannabinoid receptor 1; assay: Antagonist activity against human CB1 receptor; type: functional

T1 sequence (P21554 whole entry): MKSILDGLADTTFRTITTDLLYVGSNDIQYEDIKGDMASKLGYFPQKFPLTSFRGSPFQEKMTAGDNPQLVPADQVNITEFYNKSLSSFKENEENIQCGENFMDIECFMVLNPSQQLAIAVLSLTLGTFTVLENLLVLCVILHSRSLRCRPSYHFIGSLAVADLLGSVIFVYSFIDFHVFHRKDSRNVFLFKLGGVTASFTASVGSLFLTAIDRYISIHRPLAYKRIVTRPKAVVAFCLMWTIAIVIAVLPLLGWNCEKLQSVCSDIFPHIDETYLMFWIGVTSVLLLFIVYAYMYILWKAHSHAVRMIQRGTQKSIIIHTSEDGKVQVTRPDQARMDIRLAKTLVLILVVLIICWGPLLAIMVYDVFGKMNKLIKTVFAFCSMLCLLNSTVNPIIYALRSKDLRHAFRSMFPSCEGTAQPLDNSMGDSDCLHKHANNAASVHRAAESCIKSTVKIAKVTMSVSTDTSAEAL
Sequence of Cannabinoid receptor 2 (P34972 whole entry): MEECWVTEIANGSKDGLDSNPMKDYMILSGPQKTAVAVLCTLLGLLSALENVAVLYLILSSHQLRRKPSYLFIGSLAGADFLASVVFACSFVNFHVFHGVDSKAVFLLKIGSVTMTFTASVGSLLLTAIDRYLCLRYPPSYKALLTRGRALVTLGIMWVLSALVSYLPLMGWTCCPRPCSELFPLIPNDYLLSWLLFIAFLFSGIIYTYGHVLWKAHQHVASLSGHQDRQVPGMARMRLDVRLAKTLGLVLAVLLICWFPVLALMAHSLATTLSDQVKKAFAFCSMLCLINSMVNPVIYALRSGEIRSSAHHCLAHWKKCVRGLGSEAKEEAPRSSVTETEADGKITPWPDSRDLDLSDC

SMILES	microsomal CLint [1]	microsomal CLint [2]	microsomal CLint [3]	microsomal CLint [4]	clearance [5]	microsomal CLint [6]	microsomal CLint [7]	microsomal CLint [8]	clearance [10]	microsomal CLint [11]	clearance [12]	bioavailability [13]	bioavailability [14]	microsomal CLint [15]	microsomal CLint [17]	bioavailability [18]	microsomal CLint [19]	microsomal CLint [20]	microsomal CLint [21]	microsomal CLint [22]	also measured
O=C(c1ccc(OCCN2CCCCC2)cc1)c1c(-c2ccc(O)cc2)sc2cc(O)ccc12 [RALOXIFENE]	79 µL/min/mg	178 µL/min/mg	24 µL/min/mg	5 µL/min/mg	108 mL/min/kg	79 µL/min/mg	< 6 µL/min/mg	< 6 µL/min/mg	58 mL/min/kg	26 µL/min/mg	40 mL/min/kg	10%	5%	11 µL/min/mg	346 µL/min/mg	4%	< 6 µL/min/mg	66 µL/min/mg	< 6 µL/min/mg	34 µL/min/mg	clearance [9]: 21 mL/min/kg; bioavailability [16]: 2%; microsomal CLint [23]: 22 µL/min/mg; microsomal CLint [24]: < 6 µL/min/mg
Cc1ccc(C(F)(F)F)cc1Cn1c(C(=O)NCCC(C)(C)O)cc2cc(C#N)ccc21	> 280 µL/min/mg	17 µL/min/mg	< 6 µL/min/mg	< 6 µL/min/mg	10 mL/min/kg	12 µL/min/mg	< 6 µL/min/mg	< 6 µL/min/mg	200 mL/min/kg	< 6 µL/min/mg	15 mL/min/kg	31%	42%	> 280 µL/min/mg	< 6 µL/min/mg	2%	< 6 µL/min/mg	33 µL/min/mg	< 6 µL/min/mg	< 6 µL/min/mg	Ki [25]: > 10000 nM; ED50 [26]: 1.16 µmol/kg; Ki [27]: 4.37 nM; microsomal CLint [23]: < 6 µL/min/mg; microsomal CLint [24]: < 6 µL/min/mg; IC50 [28]: 5.13 nM
COc1ccc(OC(F)(F)F)cc1Cn1c(C(=O)NCC(C)(C)CO)cc2cc(C#N)ccc21	69 µL/min/mg	< 6 µL/min/mg	31 µL/min/mg	< 6 µL/min/mg	17 mL/min/kg	69 µL/min/mg	< 6 µL/min/mg	< 6 µL/min/mg	104 mL/min/kg	7 µL/min/mg	7 mL/min/kg	30%	67%	191 µL/min/mg	68 µL/min/mg	8%	< 6 µL/min/mg	45 µL/min/mg	< 6 µL/min/mg	< 6 µL/min/mg	Ki [25]: > 10000 nM; ED50 [26]: 0.88 µmol/kg; Ki [27]: 0.398 nM; microsomal CLint [23]: < 6 µL/min/mg; microsomal CLint [24]: < 6 µL/min/mg; IC50 [28]: 1.17 nM
